From ChEMBL document CHEMBL1156640, “Cyclopeptides with anti-inflammatory activity from seeds of Annona montana” (J Nat Prod, 2008) come the findings set out here.

Activity calls are given as the source filed them. No cut-off for these calls is given here. Peptide text beside a SMILES is read from it.

In one assay the test system is KB. Put plainly: Cytotoxicity against human KB cells. In kind it is functional, cell-based.
For a further assay, the system named is HepG2. Nature of the assay: Cytotoxicity against human HepG2 cells. In kind it is functional, cell-based.
The subject of a further assay is Hep 3B2. Nature of the assay: Cytotoxicity against human Hep3B cells. In kind it is functional, cell-based.
Another assay deals with MDA-MB-231. Nature of the assay: Cytotoxicity against human MDA-MB-231 cells. Format: functional, cell-based.
For a further assay, the system named is MCF7. Nature of the assay: Cytotoxicity against human MCF7 cells. Format: functional, cell-based.
Another assay deals with A549. Nature of the assay: Cytotoxicity against human A549 cells. Format: functional, cell-based.
The test system of a further assay is Ca9-22. Nature of the assay: Cytotoxicity against human Ca9-22 cells. In kind it is functional, cell-based.
Assay [1] concerns J774.A1. Nature of the assay: Antiinflammatory activity in mouse J774A.1 cells assessed as decrease in LPS-stimulated TNFalpha production at 30 ug/ml. In kind it is functional. Also on record: scale not given: the % may be the effect or the level left. Put shortly: (§1)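 J774A.1 murine macrophages at 1 × 10⁶/mL in RPMI 1640 with 10% heat-inactivated FBS and 2 mM L-glutamine, 37 °C, 5% CO₂. Cells preincubated with cyclopeptide at 37 °C for 30 min, then stimulated with LPS (0.1 µg/mL) for a further 6 h. TNF-α and IL-6 in culture medium measured by ELISA. DMSO-treated cells served as controls.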

For assay [2], the system named is J774.A1. Nature of the assay: Antiinflammatory activity in mouse J774A.1 cells assessed as decrease in LPS-stimulated IL6 production at 30 ug/ml. Set-up: scale not given: the % may be the effect or the level left. Format: functional. Put shortly: as §1
Assay [3] has as its system J774.A1. Put plainly: Antiinflammatory activity in mouse J774A.1 cells assessed as decrease in LPS-stimulated TNFalpha production at 1 ug/ml. Format: functional, cell-based. Put shortly: as §1
Assay [4] has as its system J774.A1. Put plainly: Antiinflammatory activity in mouse J774A.1 cells assessed as decrease in LPS-stimulated TNFalpha production at 3 ug/ml. In kind it is functional, cell-based. The essentials:
as §1

For assay [5], the system named is J774.A1. Put plainly: Antiinflammatory activity in mouse J774A.1 cells assessed as decrease in LPS-stimulated IL6 production at 3 ug/ml. Format: functional, cell-based. Put shortly:
as §1

Assay [6] concerns J774.A1. Nature of the assay: Antiinflammatory activity in mouse J774A.1 cells assessed as decrease in pam3Cys-stimulated TNFalpha production at 1 ug/ml. In kind it is functional, cell-based. The essentials: (§2)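 J774A.1 murine macrophages at 1 × 10⁶/mL in RPMI 1640 with 10% heat-inactivated FBS and 2 mM L-glutamine, 37 °C, 5% CO₂. Cells pretreated with cyclopeptide for 30 min, then stimulated with the TLR2 ligand Pam3Cys for an additional 6 h. TNF-α or IL-6 in culture medium determined by ELISA.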

For assay [7], the system named is J774.A1. Nature of the assay: Antiinflammatory activity in mouse J774A.1 cells assessed as decrease in pam3Cys-stimulated IL6 production at 3 ug/ml. In kind it is functional, cell-based. The essentials: as §2
In assay [8] the test system is J774.A1. Nature of the assay: Antiinflammatory activity in mouse J774A.1 cells assessed as decrease in pam3Cys-stimulated TNFalpha production at 3 ug/ml. Format: functional. The essentials:
as §2

Assay [9] concerns J774.A1. Nature of the assay: Antiinflammatory activity in mouse J774A.1 cells assessed as decrease in LPS-stimulated IL6 production at 3 ug/ml.
Assay [10] deals with J774.A1. Put plainly: Antiinflammatory activity in mouse J774A.1 cells assessed as decrease in pam3Cys-stimulated IL6 production at 3 ug/ml.
Assay [11] deals with J774.A1. Put plainly: Antiinflammatory activity in mouse J774A.1 cells assessed as decrease in LPS-stimulated IL6 production at 3 to 50 ug/ml. In kind it is functional, cell-based. Put shortly:
as §1

For assay [12], the system named is J774.A1. Put plainly: Antiinflammatory activity in mouse J774A.1 cells assessed as decrease in LPS-stimulated TNFalpha production at 3 to 50 ug/ml. In kind it is functional, cell-based. Put shortly:
as §1

For assay [13], the system named is J774.A1. Put plainly: Antiinflammatory activity in mouse J774A.1 cells assessed as decrease in pam3Cys-stimulated IL6 production at 3 to 50 ug/ml. In kind it is functional, cell-based. Put shortly: as §2
Assay [14] concerns J774.A1. Nature of the assay: Antiinflammatory activity in mouse J774A.1 cells assessed as decrease in pam3Cys-stimulated TNFalpha production at 5 ug/ml. In kind it is functional. The essentials: as §2
In assay [15] the test system is J774.A1. Put plainly: Antiinflammatory activity in mouse J774A.1 cells assessed as decrease in pam3Cys-stimulated TNFalpha production at 10 ug/ml. Format: functional. Put shortly:
as §2

Assay [16] concerns J774.A1. Put plainly: Antiinflammatory activity in mouse J774A.1 cells assessed as decrease in pam3Cys-stimulated TNFalpha production at 30 ug/ml. Format: functional. The essentials:
as §2

Assay [17] deals with J774.A1. Nature of the assay: Antiinflammatory activity in mouse J774A.1 cells assessed as decrease in pam3Cys-stimulated TNFalpha production at 50 ug/ml. In kind it is functional. The essentials: as §2
Assay [18] relates to J774.A1. Nature of the assay: Antiinflammatory activity in mouse J774A.1 cells assessed as decrease in pam3Cys-stimulated IL6 production. In kind it is functional, cell-based. The essentials: as §2

With `CC(C)[C@@H]1NC(=O)[C@H](Cc2ccccc2)NC(=O)CNC(=O)[C@@H]2CCCN2C(=O)[C@H](C)NC(=O)[C@H](CO)NC1=O` [ANNUMURICATIN C] (cyclo(APGFVS)), the IC50 (commonly the concentration that gives 50% inhibition) in the assay with KB was 1000 nM. Further, the result with HepG2, in the assay with Hep 3B2, in the assay on MDA-MB-231, with MCF7, in the assay with A549 and in the assay on Ca9-22 was inactive. Also, the Activity in the assay on J774.A1 [1] and in the assay with J774.A1 [2] was 50% throughout.

As to `CC(C)C[C@@H]1NC(=O)CNC(=O)[C@@H]2CCCN2C(=O)[C@H]([C@@H](C)O)NC(=O)[C@H](Cc2c[nH]c3ccccc23)NC(=O)[C@H](C)NC(=O)[C@H](CC(N)=O)NC1=O` [CYCLOMONTANIN A] (cyclo(AWTPGLN)), the Activity in the assay with J774.A1 [1] and in the assay with J774.A1 [2] was 50% in each case. Besides, the Activity entry in the assay on J774.A1 [3] is “Active”; in the assay with J774.A1 [4] it was “Active”; in the assay with J774.A1 [5], “Active”; in the assay with J774.A1 [6] it was “Active”; in the assay on J774.A1 [7] it was “Active”; in the assay on J774.A1 [8] (1 ug/ml, in the assay text read “at 1 ug/ml” for “at 3 ug/ml”), “Active”. Besides, the result with J774.A1 [9] and in the assay on J774.A1 [10] was Active.

Take `CC(C)[C@@H]1NC(=O)[C@H](Cc2c[nH]cn2)NC(=O)[C@H](CC(N)=O)NC(=O)[C@H](Cc2ccccc2)NC(=O)[C@H]([C@@H](C)O)NC(=O)[C@@H]2CCCN2C(=O)[C@@H]2CCCN2C(=O)[C@H](Cc2ccccc2)NC(=O)[C@H](CC(N)=O)NC1=O` [CYCLOMONTANIN C] (cyclo(FNHVNFPPT)): the Activity with J774.A1 [1] and in the assay with J774.A1 [2] was 50% in each case. The result with J774.A1 [11], in the assay on J774.A1 [12] and with J774.A1 [13] was Active.

Turning to `CC(C)C[C@@H]1NC(=O)CNC(=O)[C@@H]2CCCN2C(=O)[C@H](CC(N)=O)NC(=O)[C@H](C)NC(=O)[C@H](Cc2ccc(O)cc2)NC(=O)[C@@H]2CCCN2C1=O` [CYCLOMONTANIN D] (cyclo(ANPGLPY)), the Activity is 50% with J774.A1 [1], 50% with J774.A1 [2] and “Dose-dependent effect” in the assay on J774.A1 [18]. Besides, the inhibition – broadly, the percentage by which the read-out fell short of the control – at 3 µg/mL in the assay with J774.A1 [8] is 20%. Also, in the assay with J774.A1 [14], the inhibition at 5 µg/mL was 50%. Besides, in the assay with J774.A1 [15], the inhibition at 10 µg/mL was determined as 60%. Besides, the inhibition at 30 µg/mL in the assay on J774.A1 [16] came out at 85%. In addition, in the assay on J774.A1 [17], the inhibition at 50 µg/mL stood at 90%.
